Measured values as given in ChEMBL document CHEMBL1139971, “RXR-LXR heterodimer modulators for the potential treatment of dyslipidemia” (Bioorg Med Chem Lett, 2007).
pEC50: −log10 of the molar value. Activity calls are given as the source filed them. The calls are words filed in the database; no cut-off is given here.

What was measured:
[1] = Activity at RXR-LXR heterodimer in human THP1 cells assessed as induction of ABCA1 mRNA; type: cell-based; settings: THP-1
[2] = target: T1, Retinoic acid receptor RXR-alpha (Homo sapiens, UniProt P19793); experiment: (§1) Activity at RXRalpha by GAL4DNA cotransfection assay
T1 sequence (P19793 whole entry): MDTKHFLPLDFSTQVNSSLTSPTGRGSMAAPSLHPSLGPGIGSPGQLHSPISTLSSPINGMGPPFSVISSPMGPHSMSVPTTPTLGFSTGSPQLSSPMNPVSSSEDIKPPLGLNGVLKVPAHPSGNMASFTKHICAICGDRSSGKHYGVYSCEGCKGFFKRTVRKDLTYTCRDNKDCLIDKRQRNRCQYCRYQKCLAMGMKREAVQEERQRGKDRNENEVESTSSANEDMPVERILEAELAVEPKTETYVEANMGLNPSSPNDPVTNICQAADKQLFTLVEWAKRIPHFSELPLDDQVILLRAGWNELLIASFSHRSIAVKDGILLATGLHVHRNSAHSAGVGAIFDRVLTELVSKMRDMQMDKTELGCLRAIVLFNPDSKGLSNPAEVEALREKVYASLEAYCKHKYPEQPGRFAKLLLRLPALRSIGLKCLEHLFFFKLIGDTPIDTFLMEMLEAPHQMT
Procedure, shortened: (§2)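 RXRα co-transfection assay using the yeast GAL4 DNA-binding domain fused to the RXRα ligand-binding domain, with a yeast promoter driving luciferase. EC50 is reported, and efficacy is given as % maximal activation versus the reference RXR agonist.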

[3] = target: T2, Retinoic acid receptor RXR-alpha (Homo sapiens) (UniProt P19793); experiment: as §1; procedure, shortened: as §2
T2 sequence (whole entry): T1 sequence (P19793 whole entry)

[4] = tested on: THP-1; experiment: Activation of RXR-LXR heterodimer in human THP1 cells assessed as induction of ABCA1 mRNA relative to 5-((3-(1-ethyl-4,4,6-trimethyl-2-oxo-1,2,3,4-tetrahydroquinolin-7-yl)-4-(trifluoromethoxy)phenyl)methylene)thiazolidine-2,4-dione; type: cell-based; set-up: concentration or dose not given beside the values
[5] = target: T2, Retinoic acid receptor RXR-alpha (Homo sapiens); experiment: Activity at RXRalpha by GAL4DNA cotransfection assay relative to 5-((3-(1-ethyl-4,4,6-trimethyl-2-oxo-1,2,3,4-tetrahydroquinolin-7-yl)-4-(trifluoromethoxy)phenyl)methylene)thiazolidine-2,4-dione; procedure, shortened: as §2
[6] = Activity at RXR-PPARgamma heterodimer in primary human preadipocytes assessed as induction of adipocytes fatty acid binding protein by bDNA assay; type: cell-based
[7] = tested on: Rattus norvegicus; experiment: Effect on serum cholesterol level in high cholesterol diet fed Sprague-Dawley rat at 1 mg/kg, po after 8 days relative to control; type: functional
Procedure, shortened: (§3)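 Male Sprague–Dawley rats were fed a high-cholesterol atherogenic diet ad libitum. After 6 days on the diet, oral dosing began at 0.3, 1, 3 or 10 mg/kg in 15% hydroxypropyl β-cyclodextrin, pH 10, for 8 days total. Serum total cholesterol, HDL-C, LDL-C and triglycerides and plasma Cmax were measured. Groups are compared with vehicle as mean ± SEM by one-way ANOVA with Dunnett's test.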

[8] = tested on: Rattus norvegicus; experiment: Effect on serum HDL-C level in high cholesterol diet fed Sprague-Dawley rat at 1 mg/kg, po after 8 days relative to control; type: functional; procedure, shortened: as §3
[9] = tested on: Rattus norvegicus; experiment: Effect on serum triglyceride level in high cholesterol diet fed Sprague-Dawley rat at 1 mg/kg, po after 8 days relative to control; type: functional; procedure, shortened: as §3
[10] = species on record: Homo sapiens; experiment: Activity at RXR-PPARgamma in primary human preadipocytes assessed as induction of adipocytes fatty acid binding protein by bDNA assay relative to rosiglitazone; type: cell-based
[11] = tested on: Rattus norvegicus; experiment: Effect on serum LDL-C level in high cholesterol diet fed Sprague-Dawley rat at 1 mg/kg, po after 8 days relative to control; type: functional; procedure, shortened: as §3
[12] = species on record: Homo sapiens; experiment: Activity at RXR-PPARgamma in primary human preadipocytes assessed as induction of adipocytes fatty acid binding protein by bDNA assay relative to 5-((3-(1-ethyl-4,4,6-trimethyl-2-oxo-1,2,3,4-tetrahydroquinolin-7-yl)-4-(trifluoromethoxy)phenyl)methylene)thiazolidine-2,4-dione; type: cell-based
[13] = tested on: Rattus norvegicus; experiment: Effect on serum HDL-C level in high cholesterol diet fed Sprague-Dawley rat at 3 mg/kg, po after 8 days relative to control; type: functional; procedure, shortened: as §3
[14] = species on record: Mus musculus; experiment: Decrease in blood glucose level in db/db mouse after 11 days; type: functional, organism-based
Procedure, shortened: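 db/db mice, a diabetes model, were treated for 11 days and blood glucose was monitored.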

[15] = tested on: Rattus norvegicus; experiment: Effect on serum cholesterol level in high cholesterol diet fed Sprague-Dawley rat at 3 mg/kg, po after 8 days relative to control; type: functional; procedure, shortened: as §3
[16] = tested on: Rattus norvegicus; experiment: Effect on serum LDL-C level in high cholesterol diet fed Sprague-Dawley rat at 0.3 mg/kg, po after 8 days relative to control; type: functional; procedure, shortened: as §3
[17] = Cmax in high cholesterol diet fed Sprague-Dawley rat at 0.3 mg/kg, po; type: ADME, organism-based; set-up: dose 0.3 mg/kg, route oral; settings: in vivo; procedure, shortened: as §3
[18] = tested on: Rattus norvegicus; experiment: Effect on serum triglyceride level in high cholesterol diet fed Sprague-Dawley rat at 3 mg/kg, po after 8 days relative to control; type: functional; procedure, shortened: as §3
[19] = tested on: Rattus norvegicus; experiment: Effect on serum triglyceride level in high cholesterol diet fed Sprague-Dawley rat at 0.3 mg/kg, po after 8 days relative to control; type: functional; procedure, shortened: as §3
[20] = tested on: Rattus norvegicus; experiment: Effect on serum cholesterol level in high cholesterol diet fed Sprague-Dawley rat at 10 mg/kg, po after 8 days relative to control; type: functional; procedure, shortened: as §3
[21] = tested on: Rattus norvegicus; experiment: Effect on serum LDL-C level in high cholesterol diet fed Sprague-Dawley rat at 3 mg/kg, po after 8 days relative to control; type: functional; procedure, shortened: as §3
[22] = Cmax in high cholesterol diet fed Sprague-Dawley rat at 10 mg/kg, po; type: ADME, organism-based; set-up: dose 10 mg/kg, route oral; settings: in vivo; procedure, shortened: as §3
[23] = tested on: Rattus norvegicus; experiment: Effect on serum cholesterol level in high cholesterol diet fed Sprague-Dawley rat at 0.3 mg/kg, po after 8 days relative to control; type: functional; procedure, shortened: as §3
[24] = Oral bioavailability in Sprague-Dawley rat at 3 mg/kg; type: ADME, organism-based; settings: in vivo
Procedure, shortened: (§4)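 Sprague–Dawley rats dosed at 3 mg/kg in 10% hydroxypropyl β-cyclodextrin (pH 10). Oral bioavailability, Cmax, AUC and terminal half-life were taken from the plasma profile.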

[25] = Cmax in Sprague-Dawley rat at 3 mg/kg; type: ADME, organism-based; set-up: dose 3 mg/kg; settings: in vivo; procedure, shortened: as §4
[26] = tested on: Rattus norvegicus; experiment: Effect on serum LDL-C level in high cholesterol diet fed Sprague-Dawley rat at 10 mg/kg, po after 8 days relative to control; type: functional; procedure, shortened: as §3
[27] = tested on: Rattus norvegicus; experiment: Effect on serum triglyceride level in high cholesterol diet fed Sprague-Dawley rat at 10 mg/kg, po after 8 days relative to control; type: functional; procedure, shortened: as §3
[28] = Half life in Sprague-Dawley rat at 3 mg/kg; type: ADME, organism-based; set-up: dose 3 mg/kg; settings: in vivo; procedure, shortened: as §4
[29] = tested on: Rattus norvegicus; experiment: Effect on serum HDL-C level in high cholesterol diet fed Sprague-Dawley rat at 0.3 mg/kg, po after 8 days relative to control; type: functional; procedure, shortened: as §3
[30] = tested on: Rattus norvegicus; experiment: Effect on serum HDL-C level in high cholesterol diet fed Sprague-Dawley rat at 10 mg/kg, po after 8 days relative to control; type: functional; procedure, shortened: as §3
[31] = AUC in Sprague-Dawley rat at 3 mg/kg; type: ADME, organism-based; set-up: dose 3 mg/kg; settings: plasma; procedure, shortened: as §4

## CCN1C(=O)CC(C)(C)c2cc(C)c(-c3ccc(/C=C/C(=O)O)o3)cc21
[1]
  pEC50: < 5.52
[2]
  pEC50: < 5.00

## CCN1C(=O)CN(C(C)C)c2cc(C)c(-c3cc(/C=C/C(=O)O)ccc3OC(F)(F)F)cc21
[1]
  pEC50: < 5.52

## Cc1cc2c(cc1-c1cc(/C=C/C(=O)O)ccc1OC(F)(F)F)NC(=O)CC2(C)C
[1]
  pEC50: < 5.52
[3]
  Activity: inactive

## CCN1C(=O)CC(C)(C)c2cc(C)c(-c3cc(/C=C/C(=O)O)ccc3OC(F)(F)F)cc21
[1]
  pEC50: 8.44
[4]
  Activity: 81%
[2]
  pEC50: 8.74

## CCN1C(=O)C(C)Oc2cc(C)c(-c3cc(/C=C/C(=O)O)ccc3OC(F)(F)F)cc21 (stereo not drawn)
[1]
  pEC50: < 5.52

## CCn1c(=O)c2c(c3cc(-c4cc(/C=C/C(=O)O)ccc4OC(F)(F)F)ccc31)CCC2
[1]
  pEC50: < 5.52
[5]
  Activity: 125%
[2]
  pEC50: 7.02

## CCN1C(=O)CC(C)(C)c2cc(C)c(-c3cc(/C=C/C(=O)O)ccc3OC)cc21
[1]
  pEC50: 6.01

## CCCN1C(=O)CC(C)(C)c2cc(C)c(-c3cc(/C=C/C(=O)O)ccc3OC(F)(F)F)cc21
[6]
  pEC50: 6.88
[1]
  pEC50: < 5.52
[5]
  Activity: 83%
[2]
  pEC50: 8.68

## CCN1C(=O)CC(C)(C)c2cc(C)c(-c3ccc(/C=C/C(=O)O)s3)cc21
[1]
  pEC50: < 5.52
[2]
  pEC50: 5.92

## Cc1cc2c(cc1-c1cc(/C=C/C(=O)O)ccc1OC(F)(F)F)N(C(C)C)C(=O)CC2(C)C
[1]
  pEC50: 8.00
[4]
  Activity: 70%

## Cc1cc2c(cc1-c1cc(/C=C/C(=O)O)ccc1OC(F)(F)F)N(C)C(=O)CC2(C)C
[1]
  pEC50: 6.70
[4]
  Activity: 56%
[2]
  pEC50: 7.61

## CCn1c(=O)c2c(c3ccc(-c4cc(/C=C/C(=O)O)ccc4OC(F)(F)F)cc31)CCC2
[1]
  pEC50: < 5.52
[2]
  pEC50: 5.80

## CCN1C(=O)CC(C)(C)c2cc(C)c(-c3ccc(/C=C/C(=O)O)cc3OC(F)(F)F)cc21
[1]
  pEC50: < 5.52

## CCN1C(=O)CC(C)(C)c2cc(C)c(-c3cc(/C=C4\SC(=O)NC4=O)ccc3OC(F)(F)F)cc21
[7]
  Activity: 371 mg/dL
[8]
  Activity: 41 mg/dL
[9]
  Activity: 216 mg/dL
[6]
  pEC50: 6.86
[1]
  pEC50: 6.74
[2]
  pEC50: 9.05
[10]
  Activity: 25%
[11]
  Activity: 126 mg/dL

## Cc1cc2c(cc1-c1cc(/C=C/C(=O)O)ccc1OCC(F)(F)F)N(C(C)C)C(=O)CC2(C)C
[6]
  pEC50: < 5.52
[1]
  pEC50: 7.36
[4]
  Activity: 32%
[5]
  Activity: 64%
[2]
  pEC50: 7.74
[12]
  Activity: 149%

## CCN1C(=O)C(C)(C)Oc2cc(C)c(-c3cc(/C=C/C(=O)O)ccc3OC(F)(F)F)cc21
[1]
  pEC50: 7.40
[4]
  Activity: 79%
[5]
  Activity: 78%
[2]
  pEC50: 6.76

## Cc1cc2c(cc1-c1cc(/C=C/C(=O)O)ccc1OC(F)(F)F)N(CC(F)(F)F)C(=O)CC2(C)C
[6]
  pEC50: 6.90
[1]
  pEC50: < 5.52
[5]
  Activity: 94%
[2]
  pEC50: 8.74

## CCN1C(=O)C(C)(C)Oc2cc(C)c(-c3cc(/C(C)=C/C(=O)O)ccc3OC(F)(F)F)cc21
[6]
  pEC50: < 5.52
[1]
  pEC50: 6.79
[4]
  Activity: 76%
[5]
  Activity: 86%
[12]
  Activity: 240%

## CCN1C(=O)OC(C)(C)c2cc(C)c(-c3cc(/C=C/C(=O)O)ccc3OC(F)(F)F)cc21
[1]
  pEC50: < 5.52

## CCN1C(=O)CC(C)(C)c2cc(C)c(-c3cc(/C=C/C(=O)O)ccc3OCC(F)(F)F)cc21
[13]
  Activity: 34 mg/dL
[7]
  Activity: 440 mg/dL
[14]
  Activity: inactive
[15]
  Activity: 302 mg/dL
[16]
  Activity: 134 mg/dL
[17]
  Cmax: 61 ng/mL
[18]
  Activity: 249 mg/dL
[19]
  Activity: 341 mg/dL
[8]
  Activity: 38 mg/dL
[20]
  Activity: 349 mg/dL
[21]
  Activity: 102 mg/dL
[9]
  Activity: 182 mg/dL
[22]
  Cmax: 2120 ng/mL
[6]
  pEC50: < 5.52
[1]
  pEC50: 6.53
[23]
  Activity: 382 mg/dL
[24]
  bioavailability: 51%
[25]
  Cmax: 844 ng/mL
[26]
  Activity: 126 mg/dL
[4]
  Activity: 60%
[27]
  Activity: 175 mg/dL
[28]
  half-life: 4.6 h
[5]
  Activity: 76%
[29]
  Activity: 16 mg/dL
[2]
  pEC50: 7.17
[30]
  Activity: 41 mg/dL
[11]
  Activity: 151 mg/dL
[31]
  AUC: 5520 ng·h/mL
